Reference: PMC3210016 (Cancer research, 2010)

How the values were obtained:
HCC2429 cells [1] = test: Apoptosis screen of peptide library; format: cell-based, human; details: representative experiment, Figure 1A, quadruplicate
In short: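 A library of 155 peptides (5–15 residues) spanning the 34 EGF-like repeats of the Notch3 ECD was screened. HCC2429 and HeLa cells were seeded at 3,000 cells per well in 384-well format. Annexin V Alexa Fluor 680 (1:2,200 in RPMI) and peptide solution (0.1 mg/ml in RPMI before addition) were added. After overnight incubation, fluorescence was read on an FMAT 8100 HTS system, in quadruplicate per peptide.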

HCC2429 cells [2] = test: Apoptosis assay; format: cell-based, human; details: HCC2429, 24 hours, serum-free RPMI, flow cytometry; Figure 2D
In short: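 HCC2429 cells were exposed for 24 hours in serum-free RPMI to Notch3 ECD-derived peptides or peptide–Fc fusion proteins. The concentration was not given. Apoptotic fraction was measured with an Annexin V-FITC kit on a flow cytometer, with a γ-secretase inhibitor as positive control. Comparisons used the Wilcoxon rank-sum test, with significance at P < 0.05.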

Row | Substance | Induction of apoptosis (fluorescence, FMAT 8100 HTS) (HCC2429 cells [1]) | Apoptosis (Annexin V-FITC) (HCC2429 cells [2])
1 | CLNGGS [Peptide N132] | induced apoptosis | –
2 | CVCVNGWTGES [Peptide N17] | – | highest apoptotic activity
3 | CATAV [Peptide N102] | induced apoptosis | –
4 | CFHGAT [Peptide N103] | induced apoptosis | –
